The values that follow come from ChEMBL document CHEMBL5260843 (J Med Chem, 2019).

Molecules are shown by their SMILES. The source made the active and inactive calls. The rule behind the calls is not given here. Where only a bound is given, the exact number is not on record here.

For data set [1], the target named is CDK2/Cyclin A2 (Homo sapiens) (UniProt P24941+P20248). As to the kind of experiment: Inhibition of GST-tagged human CDK2/Cyclin A2 expressed in baculovirus infected Sf9 cells using 5-FAM-QSPKKG-CONH2 as substrate at 10 uM incubated for 60 mins in presence of ATP relative to control. The essentials: (§1)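 CDK/cyclin complexes were assayed with 3 μM 5-FAM peptide substrate. ATP was 20 μM for CDK1, 30 μM for CDK2, 280 μM for CDK4, 800 μM for CDK6 and 10 μM for CDK9. Buffer was 50 mM HEPES pH 7.5, 0.0015% Brij-35, 10 mM MgCl2 and 2 mM DTT. Reactions ran 60 min at 28 °C and were stopped with EDTA. Caliper conversion values were converted to % inhibition.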

Data set [2] has as its target T1, DCN1-like protein 1/NEDD8-conjugating enzyme Ubc12 (Homo sapiens) (UniProt Q96GG9+P61081). To be noted: dose 500.0 nM, time 1.0 hrs.
A short description of data set [3]: Metabolic stability in human liver microsomes assessed as intrinsic clearance. The data set is classed as ADME, Microsome. To be noted: read-out: CLH. For orientation: Microsomes from liver hold many membrane-bound enzymes, among them those of drug oxidation.
Data set [4] concerns the target Tyrosine-protein kinase BTK (Homo sapiens) (UniProt Q06187). As to the kind of experiment: Inhibition of N-terminal GST-tagged full length human BTK (2 to 659 residues) expressed in Sf21 insect cells using 5-FAM-EAIYAAPFAKKK as substrate at 10 uM incubated for 60 mins relative to control. The essentials: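 Mobility-shift kinase assay with BTK at 5 nM, 3 μM 5-FAM peptide and 90 μM ATP. Buffer was 50 mM HEPES pH 7.5, 0.0015% Brij-35, 10 mM MgCl2 and 2 mM DTT. Reactions ran 60 min at 28 °C and were stopped with EDTA. Substrate conversion was read on Caliper and converted to % inhibition.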

Data set [5] concerns MGC-803. As to the kind of experiment: Induction of ROS generation in human MGC-803 cells at 0.3 uM incubated for 24 hrs by DCFH-DA staining based flow cytometry analysis (reference value: 2.2%). The data set is classed as functional.
Data set [6] relates to KYSE-70. As to the kind of experiment: Induction of p21 accumulation in human KYSE-70 cells incubated for 24 hrs by Western blot analysis. The data set is classed as functional, cell-based. To be noted: dose 0.3-10 µM. The method in brief: (§2)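 Cells in 6-well plates were exposed to compound for 24 h. MGC-803 were grown in DMEM and KYSE70 in RPMI 1640, both with 10% FBS at 37 °C and 5% CO2. Lysates were made in RIPA with protease inhibitors and quantified by BCA. 30 μg protein was run on 8% SDS-PAGE and blotted to nitrocellulose. Primary antibodies were applied overnight at 4 °C, then HRP secondaries, with ECL and film detection. GAPDH was the loading control. Run three times.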
A general note: Immunoblotting shows a protein as a band on a membrane.

The target in the next data set is Cullin-4B (Homo sapiens) (UniProt Q13620). Description: Inhibition of cullin4B neddylation in human KYSE-70 cells at 0.3 to 10 uM incubated for 24 hrs by Western blot analysis. It counts as cell-based. To be noted: KYSE-70 cell line, dose 0.3-10 µM. The method in brief: as §2
In data set [7] the test system is MGC-803. As to the kind of experiment: Upregulation of NRF2 protein expression in human MGC-803 cells incubated for 24 hrs by Western blot analysis. It counts as functional, cell-based. To be noted: dose 1-10 µM. The essentials:
(§3)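 Cells were grown at 37 °C in 5% CO2 with 10% FBS, MGC-803 in DMEM and KYSE70 in RPMI 1640. They were exposed to the indicated compound concentrations for 24 h, then lysed in RIPA with protease inhibitors and quantified by BCA. 30 μg of protein was run on 8% SDS-PAGE and blotted to nitrocellulose. Primary antibody was applied overnight at 4 °C, with HRP secondary and ECL film detection. GAPDH served as the loading control; the experiment was done three times.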

Data set [8] concerns the target T1, DCN1-like protein 1/NEDD8-conjugating enzyme Ubc12 (Homo sapiens). To be noted: dose 500.0 nM, time 1.0 hrs. The source holds these as a separate data set.
Another data set deals with Cullin-1 (Homo sapiens) (UniProt Q13616). As to the kind of experiment: Inhibition of cullin1 neddylation in UBC/DCN1 overactivated human MGC-803 cells at 10 uM incubated for 24 hrs by Western blot analysis. It counts as cell-based. The essentials:
as §2

Data set [9] concerns MGC-803. Description: Induction of ROS generation in human MGC-803 cells at 3 uM incubated for 24 hrs by DCFH-DA staining based flow cytometry analysis (reference value: 2.2%). It counts as functional.
The target of another data set is Cullin-4A (Homo sapiens) (UniProt Q13619). As to the kind of experiment: Inhibition of cullin4A neddylation in human KYSE-70 cells at 0.3 to 10 uM incubated for 24 hrs by Western blot analysis. It counts as cell-based. To be noted: KYSE-70 cell line, dose 0.3-10 µM. The essentials:
as §2

In data set [10] the test system is KYSE-70. Description: Upregulation of NRF2 protein expression in human KYSE-70 cells incubated for 24 hrs by Western blot analysis. It counts as functional, cell-based. To be noted: dose 0.3-10 µM. The method in brief:
as §3

Data set [11] in a line: Metabolic stability in dog liver microsomes assessed as half life. The data set is classed as ADME, Canis lupus familiaris, Microsome.
Data set [12] concerns the target CDK4/Cyclin D3 (Homo sapiens) (UniProt P11802+P30281). As to the kind of experiment: Inhibition of full length human CDK4/N-terminal GST fused human cyclinD3 expressed in baculovirus expression system using 5-FAMIPTSPITTTYFFFKKK-COOH as substrate at 10 uM incubated for 60 mins in presence of ATP relative to control. The method in brief:
as §1

T1 sequence (P61081 whole entry, looked up): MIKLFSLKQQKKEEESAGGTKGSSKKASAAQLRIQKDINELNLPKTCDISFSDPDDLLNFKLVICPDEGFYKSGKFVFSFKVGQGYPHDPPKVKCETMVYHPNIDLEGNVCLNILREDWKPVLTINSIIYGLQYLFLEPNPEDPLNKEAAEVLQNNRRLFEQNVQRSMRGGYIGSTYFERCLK
T1 sequence (Q96GG9 whole entry, looked up): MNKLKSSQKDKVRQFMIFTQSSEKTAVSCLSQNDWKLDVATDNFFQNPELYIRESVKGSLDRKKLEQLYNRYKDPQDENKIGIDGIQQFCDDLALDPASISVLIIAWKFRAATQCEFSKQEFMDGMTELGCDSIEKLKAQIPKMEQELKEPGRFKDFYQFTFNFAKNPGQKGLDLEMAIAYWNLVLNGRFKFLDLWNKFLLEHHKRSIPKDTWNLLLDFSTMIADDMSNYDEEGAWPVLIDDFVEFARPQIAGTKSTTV
Sequence of Cullin-4B (Homo sapiens) (Q13620 whole entry): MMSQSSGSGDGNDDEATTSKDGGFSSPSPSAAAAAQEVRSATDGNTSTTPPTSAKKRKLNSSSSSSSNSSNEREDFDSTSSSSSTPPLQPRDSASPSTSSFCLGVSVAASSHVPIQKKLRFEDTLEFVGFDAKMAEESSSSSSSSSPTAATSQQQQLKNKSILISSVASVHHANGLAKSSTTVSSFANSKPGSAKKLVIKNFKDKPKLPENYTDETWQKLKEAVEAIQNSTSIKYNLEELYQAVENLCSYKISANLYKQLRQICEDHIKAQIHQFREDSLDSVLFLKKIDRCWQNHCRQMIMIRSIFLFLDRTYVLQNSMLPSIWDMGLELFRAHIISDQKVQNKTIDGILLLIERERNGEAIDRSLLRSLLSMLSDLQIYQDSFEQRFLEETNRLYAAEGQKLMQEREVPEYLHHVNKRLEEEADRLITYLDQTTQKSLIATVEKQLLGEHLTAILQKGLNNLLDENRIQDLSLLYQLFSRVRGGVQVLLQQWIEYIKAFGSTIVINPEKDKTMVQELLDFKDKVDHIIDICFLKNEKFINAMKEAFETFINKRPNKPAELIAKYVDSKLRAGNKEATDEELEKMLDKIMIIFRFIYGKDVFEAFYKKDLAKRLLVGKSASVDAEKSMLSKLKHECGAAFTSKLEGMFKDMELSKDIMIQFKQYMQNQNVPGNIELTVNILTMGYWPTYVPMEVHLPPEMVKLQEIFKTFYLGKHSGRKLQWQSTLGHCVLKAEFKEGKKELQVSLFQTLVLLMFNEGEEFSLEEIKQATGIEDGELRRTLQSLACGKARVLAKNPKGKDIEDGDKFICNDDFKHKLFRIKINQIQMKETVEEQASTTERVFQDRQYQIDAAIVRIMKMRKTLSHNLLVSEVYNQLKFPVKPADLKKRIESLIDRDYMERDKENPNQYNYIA
Sequence of Cullin-4A (Homo sapiens) (Q13619 whole entry): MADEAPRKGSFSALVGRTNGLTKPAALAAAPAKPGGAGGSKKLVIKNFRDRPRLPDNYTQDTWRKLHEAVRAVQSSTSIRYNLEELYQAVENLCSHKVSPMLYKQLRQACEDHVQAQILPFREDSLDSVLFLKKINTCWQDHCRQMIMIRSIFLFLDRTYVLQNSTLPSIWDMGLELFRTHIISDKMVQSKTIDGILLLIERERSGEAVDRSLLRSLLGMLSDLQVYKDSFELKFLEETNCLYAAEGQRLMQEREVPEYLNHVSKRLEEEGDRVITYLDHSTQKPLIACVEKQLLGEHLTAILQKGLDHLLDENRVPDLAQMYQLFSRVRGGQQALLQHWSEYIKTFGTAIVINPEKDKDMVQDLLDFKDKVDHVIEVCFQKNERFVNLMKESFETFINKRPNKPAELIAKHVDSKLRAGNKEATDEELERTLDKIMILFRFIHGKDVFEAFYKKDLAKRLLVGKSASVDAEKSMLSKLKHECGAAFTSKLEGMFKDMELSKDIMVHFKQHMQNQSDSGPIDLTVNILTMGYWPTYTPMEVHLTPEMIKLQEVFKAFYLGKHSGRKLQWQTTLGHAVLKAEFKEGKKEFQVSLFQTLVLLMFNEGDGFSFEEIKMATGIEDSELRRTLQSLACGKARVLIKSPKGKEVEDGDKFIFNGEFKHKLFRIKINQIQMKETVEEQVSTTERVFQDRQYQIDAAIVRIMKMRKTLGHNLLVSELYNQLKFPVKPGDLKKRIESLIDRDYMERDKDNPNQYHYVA
Sequence of Tyrosine-protein kinase BTK (Homo sapiens) (Q06187 whole entry, the tested form may be a part): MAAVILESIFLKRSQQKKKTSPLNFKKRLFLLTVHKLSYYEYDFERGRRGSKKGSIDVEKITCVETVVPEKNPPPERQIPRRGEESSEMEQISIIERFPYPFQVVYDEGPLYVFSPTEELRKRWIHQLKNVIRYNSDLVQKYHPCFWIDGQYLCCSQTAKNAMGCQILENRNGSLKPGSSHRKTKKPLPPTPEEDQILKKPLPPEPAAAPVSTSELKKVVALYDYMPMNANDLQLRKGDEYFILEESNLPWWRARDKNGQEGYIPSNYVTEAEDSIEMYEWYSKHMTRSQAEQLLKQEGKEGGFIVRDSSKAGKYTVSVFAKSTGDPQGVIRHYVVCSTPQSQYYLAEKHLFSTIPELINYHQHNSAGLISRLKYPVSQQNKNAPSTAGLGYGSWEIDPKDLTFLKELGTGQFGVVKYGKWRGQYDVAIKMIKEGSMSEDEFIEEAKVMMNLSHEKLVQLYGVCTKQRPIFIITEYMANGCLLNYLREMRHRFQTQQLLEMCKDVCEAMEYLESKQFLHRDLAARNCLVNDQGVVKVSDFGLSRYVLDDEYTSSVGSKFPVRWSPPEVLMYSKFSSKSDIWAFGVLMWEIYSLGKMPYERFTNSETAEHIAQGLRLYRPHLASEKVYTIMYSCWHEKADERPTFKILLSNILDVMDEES
Sequence of Cullin-1 (Homo sapiens) (Q13616 whole entry): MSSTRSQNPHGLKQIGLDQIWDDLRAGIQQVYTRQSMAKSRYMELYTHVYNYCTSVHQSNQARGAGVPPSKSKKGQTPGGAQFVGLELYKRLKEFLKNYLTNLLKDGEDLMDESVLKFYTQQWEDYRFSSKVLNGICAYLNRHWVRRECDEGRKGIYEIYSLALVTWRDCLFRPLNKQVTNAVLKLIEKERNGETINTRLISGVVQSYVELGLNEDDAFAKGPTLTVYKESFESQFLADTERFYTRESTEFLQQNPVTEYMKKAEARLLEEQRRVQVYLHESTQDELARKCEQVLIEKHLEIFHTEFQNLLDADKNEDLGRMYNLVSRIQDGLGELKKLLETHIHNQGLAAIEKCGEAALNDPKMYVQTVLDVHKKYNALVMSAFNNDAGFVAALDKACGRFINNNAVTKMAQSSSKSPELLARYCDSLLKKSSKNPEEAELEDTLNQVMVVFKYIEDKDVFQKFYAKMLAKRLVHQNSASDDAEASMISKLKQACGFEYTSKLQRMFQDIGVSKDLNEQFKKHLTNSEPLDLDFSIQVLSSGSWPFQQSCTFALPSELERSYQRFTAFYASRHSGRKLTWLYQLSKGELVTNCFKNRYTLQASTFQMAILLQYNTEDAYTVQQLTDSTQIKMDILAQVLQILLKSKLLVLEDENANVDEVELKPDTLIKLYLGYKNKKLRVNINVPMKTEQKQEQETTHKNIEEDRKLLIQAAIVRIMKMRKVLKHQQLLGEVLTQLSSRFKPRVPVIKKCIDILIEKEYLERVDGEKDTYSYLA

On to `Cc1cc(Sc2nnnn2CCN(C)C)n2nc(SCc3ccc(Cl)cc3)nc2n1.Cl`, for which the inhibition (commonly the share of the control response that was lost under treatment) in data set [1] was found to be 20.5%; in [4], 13.6%; in data set [12], 4.8%. Besides, the inhibition result (in data set [2]; in data set [8]; on Cullin-1 (Homo sapiens)) was “Active” each time. In data set [3], the CLint scaled was above 348 mL/min/kg. For the same molecule, the Activity in the data set with MGC-803 [5] was 2.8%; with KYSE-70 [6], “Dose-Dependent Effect”; with MGC-803 [7], “Dose-Dependent Effect”; in the data set with MGC-803 [9], 2.6%; with KYSE-70 [10] it was “Dose-Dependent Effect”. Also, the inhibition result on Cullin-4B (Homo sapiens) and on Cullin-4A (Homo sapiens) was “inactive” in each case. Besides, the half-life (usually how long it takes for the measured level to halve) in data set [11] was below 5 min.
